Screening results from PubChem.
The list is not random: actives were taken first. Their share in the collection is about 4%.
TAAR1 antagonist: antagonists of human TAAR1; Q96RJ0; CHO RD-HGA16 TAAR1, Fluo-8 calcium fluorescence, antagonist; inhibition, % at 3 µM; 360,000 compounds, 1.5% hits; AID 624466;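 active means inhibition above a per-plate cutoff, the mean inhibition of test compounds on that plate plus 3 SD, cut at about 49% in these data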
Target sequence (Q96RJ0 whole entry, looked up): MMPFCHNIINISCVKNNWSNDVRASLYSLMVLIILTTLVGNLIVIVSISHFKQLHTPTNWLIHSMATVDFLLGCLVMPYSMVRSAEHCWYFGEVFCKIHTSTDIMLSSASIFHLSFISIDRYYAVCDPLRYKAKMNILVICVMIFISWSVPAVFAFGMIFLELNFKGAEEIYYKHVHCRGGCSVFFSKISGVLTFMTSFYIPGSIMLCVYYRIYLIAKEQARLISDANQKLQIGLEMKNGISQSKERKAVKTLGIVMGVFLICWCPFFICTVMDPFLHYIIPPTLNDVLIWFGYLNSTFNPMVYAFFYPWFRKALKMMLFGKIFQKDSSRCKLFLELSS
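test system = CHO RD-HGA16 cells bearing hTAAR1 | replication = singlicate | controls = DMSO-only wells and EC80 β-PEA-stimulated wells | reagent = EC80 β-phenethylamine stimulus | read-out basis = percent inhibition of PEA-evoked calcium signal, max/basal emission ratio | schedule = seeding 17-24 h prior, 75-min 37 °C, 30-min RT dye loading | signal = kinetic Fluo-8 calcium fluorescence measurement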
OX1R antag-1: blocks the human orexin 1 receptor; 330,000 compounds, 1.8% hits; OX1R-expressing cells, FRET antagonist read-out; O43613; inhibition, % at 6.6 µM; in the data active means inhibition mostly above about 38%, no sharp cut-off; inactive means mostly below about 40%
Target sequence (O43613 whole entry, looked up): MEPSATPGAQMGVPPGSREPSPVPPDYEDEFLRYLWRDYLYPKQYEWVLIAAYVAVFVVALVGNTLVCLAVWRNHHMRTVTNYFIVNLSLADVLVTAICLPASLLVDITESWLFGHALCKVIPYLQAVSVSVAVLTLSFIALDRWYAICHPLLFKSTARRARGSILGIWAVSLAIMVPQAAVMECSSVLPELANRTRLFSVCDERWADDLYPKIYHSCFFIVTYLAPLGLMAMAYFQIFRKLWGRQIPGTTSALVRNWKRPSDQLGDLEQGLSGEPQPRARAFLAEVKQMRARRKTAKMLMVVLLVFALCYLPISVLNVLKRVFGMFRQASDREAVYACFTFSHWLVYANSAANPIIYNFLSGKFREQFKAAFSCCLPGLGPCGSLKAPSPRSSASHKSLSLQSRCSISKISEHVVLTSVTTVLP
CHO parental Ca: counter-screen: ATP calcium response change in parental CHO cells. parental CHO-K1, ATP-induced calcium, Fluo-8 fluorescence. inhibition, % at 5.6 µM. 330,000 compounds, 0.63% hits;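 active means inhibition above that plate's mean sample inhibition plus 3 SD, cut at about 26% in these data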
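material = parental CHO cells | also added = ATP as calcium-mobilizing challenge | dosing = single point at 5.6 µM | detection = intracellular calcium via Fluo-8 no-wash fluorescent dye | read-out = % inhibition | benchmarks = low control ATP plus DMSO, high control DMSO only | repeats = one well per compound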
OX1R antag-2: antagonists of human orexin 1 receptor. CHO/OX1R cells, Fluo-8 calcium fluorescence, orexin A. inhibition, % at 5 µM. 330,000 compounds, 0.43% hits. O43613;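 active means inhibition above its plate's threshold, mean inhibition of all tested compounds on the plate plus 3 SD, cut at about 37% in these data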
TAAR1 ag: human TAAR1 agonism; Q96RJ0; CHO RD-HGA16 TAAR1, Fluo-8 calcium fluorescence; vehicle wells 0%, saturating PEA agonist 100%; activation, % at 3 µM; 360,000 compounds, 0.99% hits; AID 624467;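 active means activation above the mean activation of all test compounds in the run plus 3 SD, cut at about 38% in these data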
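Assay system: CHO-derived RD-HGA16 cells with stable Gα16 and human TAAR1; timing: 17-24 h seeding, 75 min 37 °C dye, 30 min RT; read-out: % activation from peak over basal fluorescence ratio, DMSO-to-PEA scaled; measured by: kinetic Fluo-8 calcium fluorescence; benchmarks: low control DMSO, high control PEA (EC100); doses: 3 µM single concentration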
nonsel antag count: nonselective antagonist in TAAR1 antagonist counter-screen; AID 651780; shares compounds with TAAR1 antagonist; inhibition, % at 3 µM; 2,400 compounds, 77% hits; counterscreen cell line, calcium fluorescence, antagonist mode; in the data active means inhibition above about 22%;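 further: CHO-Ga16 host cells stimulated with ATP at an EC80 level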
TAAR1 antag conf: confirmation of human TAAR1 antagonists; shares compounds with TAAR1 antagonist; TAAR1-expressing cells, fluorescence antagonist read-out; inhibition, % at 3 µM; 2,400 compounds, 40% hits; AID 651785; in the data active means inhibition above about 49%;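 further: CHO-Ga16 host cells challenged with agonist PEA near its EC80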
Ga16 ag counter: counter-screen for TAAR1 antagonists: nonselective Ga16 agonists. 2,400 compounds, 18% hits. AID 651953. activation, % at 3 µM. shares compounds with TAAR1 antagonist. Ga16-expressing cells, calcium fluorescence, agonist counterscreen; in the data active means activation above about 12%
TAAR1 ag counter: counter-screen for human TAAR1 antagonists: TAAR1 agonists; AID 651955; hTAAR1 cell line, fluorescence activation, agonist mode; 2,400 compounds, 2% hits; activation, % at 3 µM; shares compounds with TAAR1 antagonist; in the data active means activation above about 37%;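 further: CHO cells stably expressing TAAR1 with calcium dye readout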
Large screens that a line does not name were inactive (follow-up assays come after a bar, where shown).

COc1ccc2[nH]c(=O)c(CN(Cc3nnnn3Cc3ccco3)C3CCCCC3)cc2c1	TAAR1 antagonist 67 | nonsel antag count 28 | TAAR1 antag conf 51 | Ga16 ag counter 12 | TAAR1 ag counter inactive
COCCNC(=O)C1CC(c2ccc(C(F)(F)F)cc2)=NO1 (stereo not given)	none
Cc1cccc(CN2CCSCCS2(=O)=O)c1	none (no result: OX1R antag-1, CHO parental Ca, OX1R antag-2)
CC1Nc2ncnc(N3CCN(c4ccccc4)CC3)c2N(Cc2ccc(Br)cc2)C1=O (stereo not given)	TAAR1 antagonist 57 | nonsel antag count inactive | TAAR1 antag conf inactive | Ga16 ag counter inactive | TAAR1 ag counter inactive
CN(Cc1ccccc1)S(=O)(=O)c1ccc(NS(=O)(=O)Cc2ccccc2)cc1	TAAR1 antagonist 55.1, OX1R antag-1 43.5, CHO parental Ca 40.3, OX1R antag-2 41.9 | nonsel antag count 35.2 | TAAR1 antag conf 52.4 | Ga16 ag counter inactive | TAAR1 ag counter inactive
CCOC(=O)N1CCN(C(=O)CN(C)S(=O)(=O)c2ccc(F)cc2)CC1	none
CC(c1ccco1)N(C(=O)c1cc(Cl)cc(Cl)c1)c1ccccn1 (stereo not given)	none
O=C(CSc1nnc(CNC(=O)c2cccc(C(F)(F)F)c2)o1)NC1CCCC1	none
Cc1ccccc1C(C(=O)NCc1ccccc1)N(Cc1ccco1)C(=O)c1ccccn1 (stereo not given)	TAAR1 antagonist 50.0 | nonsel antag count 27.3 | TAAR1 antag conf inactive | Ga16 ag counter inactive | TAAR1 ag counter inactive
COc1ccc(C2=CC(=O)C[C@H](c3ccc(F)cc3)C2)cc1OC	TAAR1 antagonist 92 | nonsel antag count inactive | TAAR1 antag conf 51 | Ga16 ag counter inactive | TAAR1 ag counter inactive
Cc1ccc(S(=O)(=O)NCC(=O)OCC(=O)N2C(C)CCCC2C)cc1 (stereo not given)	none
CCN(CC)c1ccc(NC(=O)CSC(=O)c2ccccc2)cc1	none
N#CC1=C(N)NC(SCC(=O)Nc2ccccc2)=C(C#N)C12CCCCC2	none
COCc1cccc(-c2csc(C(C)(O)c3ccccc3)n2)c1 (stereo not given)	none (no result: OX1R antag-1, CHO parental Ca, OX1R antag-2)
c1cncc(Oc2ccc(NCCc3c[nH]c4ccccc34)cc2)c1	none (no result: OX1R antag-1, CHO parental Ca, OX1R antag-2)
COc1cccc(/C=C2\SC(=S)N(CCC(=O)NNC(=O)c3ccccc3OC)C2=O)c1	none
Cc1cccc(NC(=O)c2nc[nH]c2C(=O)NCCCCCNC(=O)OC(C)(C)C)c1	TAAR1 antagonist 55.9 | nonsel antag count inactive | TAAR1 antag conf inactive | Ga16 ag counter inactive | TAAR1 ag counter inactive
Cc1ccc(NC(=O)C(C)c2ccc(-c3ccccc3)c(F)c2)c(C)c1 (stereo not given)	TAAR1 antagonist 54.3 | nonsel antag count inactive | TAAR1 antag conf inactive | Ga16 ag counter inactive | TAAR1 ag counter inactive
Cc1cc(C)c(S(=O)(=O)NCc2csc(C)n2)c(C)c1	none (no result: OX1R antag-1, CHO parental Ca, OX1R antag-2)
CCN(C(=O)COC(=O)c1cccnc1SC)C1CCS(=O)(=O)C1 (stereo not given)	none
COC(=O)c1ccccc1NC(=O)C/C(C)=N/NC(=O)Cc1ccc(Cl)cc1	none
CC(C)CNc1ccc2c(c1)OC[C@H](C)NS2(=O)=O	none (no result: OX1R antag-1, CHO parental Ca, OX1R antag-2)
O=C(NCc1ccccc1)C1=C[C@@H](c2coc3ccccc3c2=O)C[C@@H](OCc2ccc(CO)cc2)O1	TAAR1 antagonist 52 | nonsel antag count inactive | TAAR1 antag conf inactive | Ga16 ag counter inactive | TAAR1 ag counter inactive
COc1cccc2[nH]c3c(N4CCCCC4)ncnc3c12	none
CCCOc1cccc(C(=O)N(Cc2ccco2)C2CCS(=O)(=O)C2)c1 (stereo not given)	TAAR1 antagonist 102 | nonsel antag count inactive | TAAR1 antag conf inactive | Ga16 ag counter inactive | TAAR1 ag counter inactive
O=C1NCCCCC1NS(=O)(=O)c1ccc(Cl)cc1 (stereo not given)	none
CCc1cc(=O)oc2cc(C)cc(OCC(=O)NCCc3c[nH]c4ccccc34)c12	TAAR1 antagonist 69 | nonsel antag count 29 | TAAR1 antag conf inactive | Ga16 ag counter inactive | TAAR1 ag counter inactive
COc1ccccc1NS(=O)(=O)c1cc([N+](=O)[O-])ccc1N/N=C/c1c(C)[nH]c2ccccc12	TAAR1 antagonist 58.3, CHO parental Ca 41.2, OX1R antag-2 46.1 | nonsel antag count 47.3 | TAAR1 antag conf inactive | Ga16 ag counter 16.4 | TAAR1 ag counter inactive
CC(C)(C)OC(=O)NCCCC1=CC2=CC(=O)C(C)(O)C(=O)C2=CO1 (stereo not given)	none (no result: TAAR1 antagonist, TAAR1 ag)
CC(=O)c1c(COC(=O)c2cccc(C)c2)nc2ccccc2[n+]1[O-]	TAAR1 antagonist 50 | nonsel antag count 28 | TAAR1 antag conf inactive | Ga16 ag counter inactive | TAAR1 ag counter inactive
O=C(c1cc(-c2cccnc2)nc2ccccc12)N1CCN(S(=O)(=O)c2cccs2)CC1	TAAR1 antagonist 51.4 | nonsel antag count 21.8 | TAAR1 antag conf inactive | Ga16 ag counter inactive | TAAR1 ag counter inactive
O=C(COc1ccccc1C(=O)c1cnn(-c2ccccc2)c1)Nc1ccccc1	TAAR1 antagonist 53.2 | nonsel antag count 24.0 | TAAR1 antag conf inactive | Ga16 ag counter inactive | TAAR1 ag counter inactive
COc1cccc(CNC(=O)[C@H]2CCCN2C(=O)[C@H]2CCCN2C(=O)c2ccc(OC(F)(F)F)cc2)c1	none (no result: OX1R antag-1, CHO parental Ca, OX1R antag-2)
CCCCS(=O)(=O)N1CCCc2nc(-c3ccc(OC)cc3)ccc21	TAAR1 antagonist 49 (no result: OX1R antag-1, CHO parental Ca, OX1R antag-2) | nonsel antag count 32 | TAAR1 antag conf inactive | Ga16 ag counter inactive | TAAR1 ag counter inactive
CCN(CC)c1ccc(S(=O)(=O)N2CCOCC2)cc1NC(=O)COC(=O)/C=C/c1ccccc1	TAAR1 antagonist 69.7 (no result: OX1R antag-1, CHO parental Ca, OX1R antag-2) | nonsel antag count 31.0 | TAAR1 antag conf inactive | Ga16 ag counter inactive | TAAR1 ag counter inactive
C=CCOC(=O)C1=C[C@H](c2cn(C(C)=O)c3ccccc23)C[C@H](OCc2ccc(CO)cc2)O1	TAAR1 antagonist 75 | nonsel antag count 38 | TAAR1 antag conf 52 | Ga16 ag counter inactive | TAAR1 ag counter inactive
